{"source": "ChEMBL document CHEMBL4376875", "about": "“Synthesis and Biological Evaluation of B-Cell Lymphoma 6 Inhibitors of N-Phenyl-4-pyrimidinamine Derivatives Bearing Potent Activities against Tumor Growth” (J Med Chem, 2020)", "key": {"[1]": {"system": "Farage", "experiment": "Antiproliferative activity against human Farage cells assessed as reduction in cell viability incubated for 72 hrs by CCK8 assay"}, "[2]": {"species_on_record": "Mus musculus", "conditions": "C57BL/6, 10 mg/kg"}, "[3]": {"species_on_record": "Mus musculus", "conditions": "C57BL/6, 10 mg/kg", "remark": "listed apart in the source"}, "[4]": {"system": "NCM460", "experiment": "Cytotoxicity against human NCM460 cells assessed as reduction in cell viability incubated for 72 hrs by CCK8 assay", "conditions": "NCM460, 72 h"}, "[5]": {"system": "L02", "experiment": "Cytotoxicity against human LO2 cells assessed as reduction in cell viability incubated for 72 hrs by CCK8 assay", "conditions": "L02, 72 h"}, "[6]": {"system": "Toledo", "experiment": "Effect on CD80 mRNA expression in BCL6-negative human Toledo cells at 1.25 to 5 uM incubated for 24 hrs by RT-PCR analysis", "assay_type": "functional, cell-based", "procedure,_shortened": "(§1)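 Toledo cells (BCL6-independent) were exposed to 1.25, 2.50 or 5.00 μM for 24 h, then mRNA was collected. Target-gene transcripts were quantified by real-time quantitative PCR against vehicle control.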"}, "[7]": {"system": "Mus musculus", "experiment": "In vivo inhibition of GC formation in NP-CGG immunized C57BL/6 mouse assessed as splenic GC B cells (GL7+FAS+B220+) at 10 mg/kg, iv administered 3 days once for 12 days starting from 2 days after NP-CGG addition by flow cytometry (reference value: 1.97%)", "assay_type": "functional", "parameters": "scale not given: the % may be the effect or the level left"}, "[8]": {"system": "SUD4", "experiment": "Induction of apoptosis in human SUDHL4 cells assessed as late apoptotic cells at 0.625 uM incubated for 48 hrs by annexin V-FITC and propidium iodide staining based flow cytometry analysis (reference value: 1.39%)", "assay_type": "functional"}, "[9]": {"experiment": "Toxicity in SCID mouse xenografted with human SUDHL4 cells assessed as adverse effect on heart morphology at 5 to 10 mg/kg, iv administered 3 days once for 15 days by H and E staining analysis", "assay_type": "organism-based", "conditions": "in vivo", "procedure,_shortened": "(§2)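 Male SCID mice, 6 weeks old, received 1 × 10⁷ SUDHL4 cells s.c. At about 100 mm³, mice were randomized (n = 7) to vehicle (20% 2-hydroxypropyl-β-cyclodextrin) or 5 or 10 mg/kg every 3 days i.v. for 15 days. Body weight and caliper volume (L × W² × 0.52) were recorded every 3 days. At sacrifice, tissues were fixed in 4% paraformaldehyde and paraffin-embedded for H&E or Ki67 IHC. Tumor mRNA was assayed by qPCR.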"}, "[10]": {"system": "Mus musculus", "experiment": "Upregulation of CD69 mRNA expression in SCID mouse xenografted with human SUDHL4 cells at 5 to 10 mg/kg, iv administered 3 days once for 15 days by qPCR analysis", "assay_type": "functional, organism-based", "procedure,_shortened": "as §2"}, "[11]": {"experiment": "Toxicity in SCID mouse xenografted with human SUDHL4 cells assessed as adverse effect on spleen morphology at 5 to 10 mg/kg, iv administered 3 days once for 15 days by H and E staining analysis", "assay_type": "organism-based", "conditions": "in vivo", "procedure,_shortened": "as §2"}, "[12]": {"system": "SUD4", "experiment": "Induction of apoptosis in human SUDHL4 cells assessed as early apoptotic cells at 0.625 uM incubated for 48 hrs by annexin V-FITC and propidium iodide staining based flow cytometry analysis (reference value: 2.62%)", "assay_type": "functional"}, "[13]": {"experiment": "Metabolic stability in human liver microsomes assessed as intrinsic clearance per mg of protein", "assay_type": "ADME, Microsome", "conditions": "read-out: CLH", "procedure,_shortened": "(§3)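 Incubation with human liver microsomes. Intrinsic clearance was scaled to liver using 45 mg microsomal protein per g liver and 20 g liver per kg body weight. Half-life was also determined.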"}, "[14]": {"system": "SUD4", "experiment": "Antiproliferative activity against human SUDHL4 cells assessed as reduction in living cells incubated for 48 hrs by Edu based flow cytometry analysis", "assay_type": "functional, cell-based", "procedure,_shortened": "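SUDHL4 cells were treated for 48 h, then pulsed with 10 μM EdU for 2 h, fixed, permeabilized and stained with EdU/Alexa Fluor Azide 488 for 30 min. Living and S-phase cells were counted by flow cytometry. Triplicate.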"}, "[15]": {"system": "SUD4", "experiment": "Antitumor activity against human SUDHL4 cells xenografted in SCID mouse assessed as reduction in tumor growth at 5 mg/kg, iv administered 3 days once for 15 days and measured every 3 days", "assay_type": "functional, organism-based", "procedure,_shortened": "as §2"}, "[16]": {"experiment": "Metabolic stability in human liver microsomes assessed as half life", "assay_type": "ADME, Microsome", "procedure,_shortened": "as §3"}, "[17]": {"experiment": "Cytotoxicity against HAF cells assessed as reduction in cell viability incubated for 72 hrs by CCK8 assay", "conditions": "Homo sapiens"}, "[18]": {"experiment": "Toxicity in SCID mouse xenografted with human SUDHL4 cells assessed as adverse effect on kidney morphology at 5 to 10 mg/kg, iv administered 3 days once for 15 days by H and E staining analysis", "assay_type": "organism-based", "conditions": "in vivo", "procedure,_shortened": "as §2"}, "[19]": {"experiment": "Toxicity in SCID mouse xenografted with human SUDHL4 cells assessed as adverse effect on liver morphology at 5 to 10 mg/kg, iv administered 3 days once for 15 days by H and E staining analysis", "assay_type": "organism-based", "conditions": "in vivo", "procedure,_shortened": "as §2"}, "[20]": {"system": "SUD4", "experiment": "Induction of apoptosis in human SUDHL4 cells assessed as late apoptotic cells at 2.5 uM incubated for 48 hrs by annexin V-FITC and propidium iodide staining based flow cytometry analysis (reference value: 1.39%)", "assay_type": "functional"}, "[21]": {"system": "PNT1A", "experiment": "Cytotoxicity against human PNT1A cells assessed as reduction in cell viability incubated for 72 hrs by CCK8 assay"}, "[22]": {"experiment": "Protein binding in human plasma assessed as unbound fraction", "assay_type": "ADME, cell-free", "procedure,_shortened": "(§4)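 Human plasma protein binding was measured by a contract laboratory.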"}, "[23]": {"system": "SUD4", "experiment": "Induction of apoptosis in human SUDHL4 cells incubated for 48 hrs by annexin V-FITC and propidium iodide staining based flow cytometry analysis", "assay_type": "functional, cell-based"}, "[24]": {"system": "SUD4", "experiment": "Induction of apoptosis in human SUDHL4 cells assessed as late apoptotic cells at 1.25 uM incubated for 48 hrs by annexin V-FITC and propidium iodide staining based flow cytometry analysis (reference value: 1.39%)", "assay_type": "functional"}, "[25]": {"system": "Toledo", "experiment": "Effect on CDKN1A mRNA expression in BCL6-negative human Toledo cells at 1.25 to 5 uM incubated for 24 hrs by RT-PCR analysis", "assay_type": "functional, cell-based", "procedure,_shortened": "as §1"}, "[26]": {"system": "Mus musculus", "experiment": "In vivo inhibition of GC formation in NP-CGG immunized C57BL/6 mouse assessed as proportion of Tfh cells (CXCR5+PD1+CD4+) at 10 mg/kg, iv administered 3 days once for 12 days starting from 2 days after NP-CGG addition by flow cytometry analysis (reference value: 2.25%)", "assay_type": "functional", "parameters": "scale not given: the % may be the effect or the level left"}, "[27]": {"experiment": "Toxicity in SCID mouse xenografted with human SUDHL4 cells assessed as reduction in body weight at 5 to 10 mg/kg, iv administered 3 days once for 15 days and measured every 3 days", "assay_type": "organism-based", "conditions": "in vivo", "procedure,_shortened": "as §2"}, "[28]": {"system": "SUD4", "experiment": "Induction of apoptosis in human SUDHL4 cells assessed as early apoptotic cells at 2.5 uM incubated for 48 hrs by annexin V-FITC and propidium iodide staining based flow cytometry analysis (reference value: 2.62%)", "assay_type": "functional"}, "[29]": {"system": "Mus musculus", "experiment": "Upregulation of ATR mRNA expression in SCID mouse xenografted with human SUDHL4 cells at 5 to 10 mg/kg, iv administered 3 days once for 15 days by qPCR analysis", "assay_type": "functional, organism-based", "procedure,_shortened": "as §2"}, "[30]": {"system": "Toledo", "experiment": "Effect on ATR mRNA expression in BCL6-negative human Toledo cells at 1.25 to 5 uM incubated for 24 hrs by RT-PCR analysis", "assay_type": "functional, cell-based", "procedure,_shortened": "as §1"}, "[31]": {"system": "DOHH-2", "experiment": "Antiproliferative activity against human DOHH2 cells assessed as reduction in cell viability incubated for 72 hrs by CCK8 assay", "conditions": "DOHH-2, 72 h"}, "[32]": {"experiment": "Protein binding in human plasma", "assay_type": "ADME, cell-free", "conditions": "read-out: PPB (converted)", "procedure,_shortened": "as §4"}}, "note": "pIC50: −log10 of the molar value. Activity calls are given as the source filed them. The calls are words filed in the database; no cut-off is given here.", "data": [{"compound": "COc1cc(Nc2nc(N3C[C@@H](C)N[C@@H](C)C3)ncc2F)ccc1NC(=O)c1ccc(C2=CCCC2)s1", "values": [{"measurement": "pIC50", "setting": "[1]", "result": 5.90}, {"measurement": "inhibition", "setting": "[2]", "result": "Active"}, {"measurement": "inhibition", "setting": "[3]", "result": "Active"}, {"measurement": "pIC50", "setting": "[4]", "result": 4.49}, {"measurement": "pIC50", "setting": "[5]", "result": 4.88}, {"measurement": "Activity", "setting": "[6]", "result": "inactive"}, {"measurement": "Activity", "setting": "[7]", "result": 0.45, "unit": "%"}, {"measurement": "Activity", "setting": "[8]", "result": 3.35, "unit": "%"}, {"measurement": "Activity", "setting": "[9]", "result": "Non-Toxic"}, {"measurement": "Activity", "setting": "[10]", "result": "Active"}, {"measurement": "Activity", "setting": "[11]", "result": "Non-Toxic"}, {"measurement": "Activity", "setting": "[12]", "result": 3.42, "unit": "%"}, {"measurement": "microsomal CLint", "setting": "[13]", "result": "< 9.6", "unit": "µL/min/mg"}, {"measurement": "Activity", "setting": "[14]", "result": "Dose-dependent effect"}, {"measurement": "Activity", "setting": "[15]", "result": "Active"}, {"measurement": "half-life", "setting": "[16]", "result": "> 1", "unit": "h"}, {"measurement": "pIC50", "setting": "[17]", "result": 4.58}, {"measurement": "Activity", "setting": "[18]", "result": "Non-Toxic"}, {"measurement": "Activity", "setting": "[19]", "result": "Non-Toxic"}, {"measurement": "Activity", "setting": "[20]", "result": 67.3, "unit": "%"}, {"measurement": "pIC50", "setting": "[21]", "result": 5.09}, {"measurement": "fraction unbound", "setting": "[22]", "result": 0.076}, {"measurement": "Activity", "setting": "[23]", "result": "Dose-dependent effect"}, {"measurement": "Activity", "setting": "[24]", "result": 12.5, "unit": "%"}, {"measurement": "Activity", "setting": "[25]", "result": "inactive"}, {"measurement": "Activity", "setting": "[26]", "result": 0.99, "unit": "%"}, {"measurement": "Activity", "setting": "[27]", "result": "Non-Toxic"}, {"measurement": "Activity", "setting": "[28]", "result": 5.91, "unit": "%"}, {"measurement": "Activity", "setting": "[29]", "result": "Active"}, {"measurement": "Activity", "setting": "[30]", "result": "inactive"}, {"measurement": "pIC50", "setting": "[31]", "result": 5.92}, {"measurement": "fraction unbound", "setting": "[32]", "result": 0.076}]}]}
